According to article PMC5678849 (Kidney International Reports, 2017):
Read-outs that look alike come from different tables or passages of the source. Marks after values point to notes of the source that are not given here.

Assays:
[1] = system: BAP, TRACP-5b, FGF23 serum levels; assay: Serum BAP, TRACP-5b and FGF23, multiple-dose study; type: in vivo, human (Japanese hemodialysis patients with SHPT)
Procedure, shortened: (§1)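 Blood was drawn before each dialysis, plus serial samples after the day 1 and day 27 injections. Serum iPTH, BAP, TRACP-5b and FGF23 were measured centrally. Data are percent change from baseline, mean ± SD.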

[2] = system: serum intact parathyroid hormone (iPTH); assay: Serum iPTH change, multiple-dose study; type: in vivo, human (Japanese hemodialysis patients with SHPT); conditions: mean ± SD; for serum iPTH, percent change 30 minutes after injection / serum iPTH, percent change from baseline on day 3: multiple-dose study; for serum iPTH, percent change 30 minutes after injection: first injection, n = 8
Procedure, shortened: as §1

[3] = system: serum albumin-corrected calcium (cCa); assay: Serum cCa change, multiple-dose study; type: in vivo, human (Japanese hemodialysis patients with SHPT); conditions: mean ± SD
Procedure, shortened: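 Randomized, double-blind, placebo-controlled, 16 centres. Patients: ≥20 y, hemodialysis 3×/week ≥90 days, iPTH ≥ 300 pg/ml, cCa ≥ 9.0 mg/dl, dialysate Ca ≥2.25 mEq/l. Blood taken before each dialysis; follow-up to day 55. Serum cCa measured centrally; percent change from baseline at day 55 or withdrawal.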

[4] = Safety and tolerability, multiple-dose study; type: in vivo, human (Japanese hemodialysis patients with SHPT)
Procedure, shortened: (§2)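 Safety was assessed descriptively from AEs, vital signs, clinical laboratory tests and 12-lead ECGs (centrally analyzed, QTc by Fridericia). Anti-drug antibodies were measured by validated ELISA. Hypocalcemia was defined as cCa < 7.5 mg/dl. Dosing was a single i.v. injection after dialysis (5, 10 or 20 mg), or 2.5 or 5 mg i.v. three times weekly for 4 weeks. Each dose cohort started only after the earlier cohorts met the safety criteria.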

[5] = Plasma etelcalcetide pharmacokinetics, single-dose study; type: in vivo, human (Japanese hemodialysis patients with SHPT); conditions: human, iv
Procedure, shortened: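 Japanese hemodialysis patients (≥20 y) with SHPT, iPTH ≥ 300 pg/ml and cCa ≥ 9.0 mg/dl, randomized 2:1 to drug or placebo in cohorts of 6. A single i.v. injection (5, 10 or 20 mg) was given via the venous blood line after dialysis. Plasma drug was measured by LC/MS/MS. Cmax and AUClast (to the last quantifiable point before the next hemodialysis) were derived per subject by noncompartmental analysis and reported as mean ± SD.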

[6] = cited from earlier work
[7] = system: serum albumin-corrected calcium (cCa); assay: Serum cCa change, single-dose study; type: in vivo, human (Japanese hemodialysis patients with SHPT); conditions: mean ± SD, n = 4
Procedure, shortened: (§3)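 Japanese hemodialysis patients with SHPT received a single 5, 10 or 20 mg i.v. injection, or placebo, via the venous blood line after dialysis. Active groups had n = 4; placebo was pooled across cohorts. Serum iPTH, albumin-corrected Ca and P were measured by a central laboratory. Data are percent change from baseline over time, with mean maximum change from baseline, reported descriptively as mean ± SD.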

[8] = Plasma etelcalcetide pharmacokinetics, multiple-dose study; type: in vivo, human (Japanese hemodialysis patients with SHPT); conditions: for AUC(0-t) / Cmax: human, plasma, iv; for AUC(0-t): AUClast
Procedure, shortened: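 Two cohorts of 11 hemodialysis patients with SHPT, randomized 8:3 to drug or placebo. Plasma drug was measured by LC/MS/MS, with samples taken before each dialysis. Per-subject noncompartmental Cmax and AUClast were compared for the day 1 and day 27 injections. Values are geometric mean (95% CI).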

[9] = Antibodies against etelcalcetide, ELISA; type: in vivo, human (Japanese hemodialysis patients with SHPT); conditions: validated ELISA
[10] = system: serum intact parathyroid hormone (iPTH); assay: Serum iPTH change, single-dose study; type: in vivo, human (Japanese hemodialysis patients with SHPT); conditions: for serum iPTH, mean maximum change from the baseline: mean ± SD, n = 4
Procedure, shortened: as §3

serum P = assay: Serum phosphorus change; type: in vivo, human (Japanese hemodialysis patients with SHPT); conditions: for serum P, percent change from the baseline at the end of the treatment or withdrawal: mean ± SD
[11] = Safety and tolerability, single-dose study; type: in vivo, human (Japanese hemodialysis patients with SHPT)
Procedure, shortened: as §2

[12] = 2.5 mg i.v. 3 times weekly for 4 weeks
[13] = 5 mg i.v. 3 times weekly for 4 weeks
[14] = M1, 2.5 mg, n = 7, geometric mean (95% confidence interval)
[15] = M2, 5 mg, n = 8, geometric mean (95% confidence interval)
[16] = 2.5 mg, M1, 2.5 mg i.v. 3 times weekly for 4 weeks, day 1 (first administration), n = 8, mean ± SD
[17] = 5 mg, M2, 5 mg i.v. 3 times weekly for 4 weeks, day 1, n = 8, mean ± SD
[18] = 5 mg, M2, 5 mg i.v. 3 times weekly for 4 weeks, day 27, n = 8, mean ± SD

Structure (SMILES): CC(=O)N[C@H](CSSC[C@H](N)C(=O)O)C(=O)N[C@H](C)C(=O)N[C@H](CCCNC(=N)N)C(=O)N[C@H](CCCNC(=N)N)C(=O)N[C@H](CCCNC(=N)N)C(=O)N[C@H](C)C(=O)N[C@H](CCCNC(=N)N)C(N)=O [etelcalcetide, Etelcalcetide]
- serum FGF23 ([1]; day 29): tended to decrease
- serum BAP before hemodialysis ([1]; day 29, etelcalcetide groups): remained unchanged
- serum TRACP-5b ([1]; day 29, etelcalcetide groups): a trend toward decreases
- serum FGF23 ([1]; day 55): a trend toward a return to baseline levels
- serum BAP before hemodialysis ([1]; day 55, etelcalcetide groups): trends toward decreases
- serum TRACP-5b ([1]; day 55, etelcalcetide groups): a return to baseline
- serum iPTH, percent change from the baseline at the end of the study or at study withdrawal [2, 12]: −26.25% ± 26.94%
- serum iPTH, percent change from the baseline at the end of the study or at study withdrawal [2, 13]: −45.65% ± 20.06%
- serum iPTH, percent change 30 minutes after injection ([2]; 2.5 mg i.v.): −41.65% ± 19.36%
- serum iPTH, percent change from baseline on day 3 ([2]; 2.5 mg i.v.): −24.25% ± 13.36%
- serum iPTH, percent change 30 minutes after injection ([2]; 5 mg i.v.): −58.60% ± 6.47%
- serum iPTH, percent change from baseline on day 3 ([2]; 5 mg i.v.): −32.64% ± 18.20%
- serum cCa, mean percent change from the baseline at the end of the study or at withdrawal [3, 12]: −7.05% ± 4.60%
- serum cCa, mean percent change from the baseline at the end of the study or at withdrawal [3, 13]: −12.75% ± 4.88%
- patients with AEs ([4]; 2.5 mg i.v. 3 times weekly for 4 weeks, 7 patients of 8): 87.5%
- serious AE ([4]; 2.5 mg i.v. 3 times weekly, relationship to treatment not ruled out): cardiopulmonary arrest
- serious AE ([4]; 5 mg i.v. 3 times weekly): no serious AE was reported
- patients with AEs ([4]; 5 mg i.v. 3 times weekly for 4 weeks, 3 patients of 8): 37.5%
- deaths ([4]; multiple-dose study): No deaths occurred
- hypocalcemia with serum cCa < 7.5 mg/dl ([4]; multiple-dose study, 2.5 or 5 mg i.v. 3 times weekly for 4 weeks): No patients experienced hypocalcemia
- AUC(0-t) ([5]; 5 mg): 1110 ± 360 ng·h/mL
- Cmax ([5]; 5 mg): 236 ± 89 ng/mL
- AUC(0-t) ([5]; 10 mg): 2550 ± 110 ng·h/mL
- Cmax ([5]; 10 mg): 589 ± 88 ng/mL
- AUC(0-t) ([5]; 20 mg): 5460 ± 680 ng·h/mL
- Cmax ([5]; 20 mg): 999 ± 135 ng/mL
- tolerability ([6]; 3-times-weekly 5- and 10-mg doses for 4 weeks, non-Japanese patients): tolerable
- tolerability ([6]; single i.v. injection at 5 to 60 mg, non-Japanese SHPT patients): tolerable
- tolerability ([6]; single injection of 5 mg, healthy Japanese subjects, ref unpublished data): tolerable
- serum cCa, mean maximum change from the baseline ([7]; single i.v. 5 mg): −7.26% ± 3.48%
- serum cCa, mean maximum change from the baseline ([7]; single i.v. 10 mg): −6.79% ± 5.86%
- serum cCa, mean maximum change from the baseline ([7]; single i.v. 20 mg): −14.26% ± 6.01%
- AUClast ratio day 27/day 1 [8, 14]: 3.05 (2.91–3.19) ^c
- Cmax ratio day 27/day 1 [8, 14]: 1.18 (0.86–1.62) ^c
- AUClast ratio day 27/day 1 [8, 15]: 3.20 (2.87–3.57) ^c
- Cmax ratio day 27/day 1 [8, 15]: 1.09 (0.90–1.32) ^c
- AUC(0-t) [8, 16]: 600 ± 133 ng·h/mL
- AUC(0-t) ([8]; 2.5 mg, M1, 2.5 mg i.v. 3 times weekly for 4 weeks, day 27 (last administration), n = 7, mean ± SD): 1830 ± 380 ng·h/mL
- Cmax [8, 16]: 151 ± 56 ng/mL
- AUC(0-t) [8, 17]: 1200 ± 560 ng·h/mL
- AUC(0-t) [8, 18]: 3860 ± 1840 ng·h/mL
- Cmax [8, 17]: 315 ± 89 ng/mL
- Cmax [8, 18]: 356 ± 143 ng/mL
- Cmax at week 4 relative to the initial dose ([8]; multiple-dose study): ≤ 1.18 times
- mean AUClast following day 27 injection relative to day 1 injection ([8]; multiple-dose study, discussion): approximately 3 times
- antietelcalcetide antibodies ([9]; multiple-dose study): No antietelcalcetide antibodies were detected
- antietelcalcetide antibodies ([9]; single-dose study): No antietelcalcetide antibodies were detected
- serum iPTH, mean maximum change from the baseline ([10]; single i.v. 5 mg): −50.43% ± 12.63%
- serum iPTH, mean maximum change from the baseline ([10]; single i.v. 10 mg): −69.26% ± 11.35%
- serum iPTH, percent change from the baseline ([10]; single i.v. 20 mg, at 56 hours): approximately −30%
- serum P, percent change from the baseline at the end of the treatment or withdrawal (serum P; [12]): −14.68% ± 13.38%
- serum P, percent change from the baseline at the end of the treatment or withdrawal (serum P; [13]): −13.79% ± 18.18%
- serum P versus placebo (serum P; single-dose study, from 4 hours to day 4): remained lower
- patients with AEs ([11]; single i.v. 10 mg, 1 patient of 4 (APTT), considered unrelated to treatment): 25.0%
- hypocalcemia with cCa < 7.5 mg/dl ([11]; single i.v. 5, 10 or 20 mg): No patients developed hypocalcemia
- deaths or serious adverse events ([11]; single-dose study, 5, 10 or 20 mg i.v.): No deaths or serious adverse events (AEs) were reported
